For one series, the target named is T1, CD1d (Mus musculus, UniProt P11609).
T1 sequence (P11609 22-305 limits assumed): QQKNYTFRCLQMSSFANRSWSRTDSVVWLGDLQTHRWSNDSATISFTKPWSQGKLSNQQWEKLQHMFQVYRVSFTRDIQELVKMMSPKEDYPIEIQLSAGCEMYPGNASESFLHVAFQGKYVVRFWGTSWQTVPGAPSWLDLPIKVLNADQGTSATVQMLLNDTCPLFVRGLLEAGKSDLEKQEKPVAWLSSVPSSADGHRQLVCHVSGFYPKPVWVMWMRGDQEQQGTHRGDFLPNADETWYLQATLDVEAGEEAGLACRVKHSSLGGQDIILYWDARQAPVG
T1 sequence (P01887 21-119 partner): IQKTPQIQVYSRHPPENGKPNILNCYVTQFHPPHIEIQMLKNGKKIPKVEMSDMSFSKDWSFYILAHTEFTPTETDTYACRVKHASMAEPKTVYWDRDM
The series can be described thus: Decay of glycolipids from CD1d measured by L317 binding. Particulars: surface plasmon resonance, 25°C. Summed up: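 His-tagged mouse CD1d pulsed overnight with each glycolipid, then captured on Ni-charged NTA sensor chip channels; complexes allowed to decay for varied times before a saturating dose of αGalCer/CD1d-specific mAb L317 was flowed over. Binding was measured by surface plasmon resonance at 25°C and normalized to maximum binding for each antigen.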

Another series deals with 1.2 Vα14i NKT hybridoma. The experiment in a line: ERK1/2 phosphorylation in Vα14i NKT hybridoma after glycolipid-pulsed APCs. The following applies: 1.2 hybridoma; for extent of ERK1/2 phosphorylation: A20-CD1d cells as APCs. The series is classed as cell-based, mouse. The procedure, abridged:
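A20-CD1d cells (10^6/ml) were pulsed 2 h with glycolipid (DMSO stock diluted in PBS), washed cold, and mixed with hybridoma cells at 4:1 on ice, then pelleted and warmed to 37°C for timed intervals. Cells were fixed in 4% PFA, stained for Thy1.2, permeabilized in 90% methanol and stained for ppERK1/2. Flow cytometry was gated on Thy1.2+ cells with t = 0 as negative control. Values are % ppERK+ (glycolipid) minus % ppERK+ (vehicle).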

The subject of a further series is splenic DC. The experiment in a line: Phenotype of splenic DC from glycolipid immunized mice. Format: in vivo, mouse. Particulars: 17.5 h and 44 h after immunization.
The test system of another series is C57BL/6J mice. The series can be described thus: Serum cytokine ELISA after i.v. injection of glycolipid. Particulars: 1 μg i.v. The series is classed as in vivo, mouse. Summed up:
(§1)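 Glycolipid was dissolved at 100 μg/mL in DMSO, diluted in PBS, heated 56°C 10 min and vortexed. Glycolipid or vehicle was injected i.v. and mice bled at set times. Serum cytokines were quantified by sandwich ELISA with paired capture/detection mAbs.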
In general terms: ELISA stands for enzyme-linked immunosorbent assay.

The target of series [1] is Vα14i/Vβ8.2 TCR of 1.2 Vα14i NKT cell hybridoma (Mus musculus, UniProt A0A0B4J1J9+A0A0G2JG46+A0A140T8N6+P11609). The series can be described thus: Equilibrium glycolipid/CD1d tetramer staining of 1.2 hybridoma. Format: binding. Particulars: glycolipid/CD1d tetramers.
The next series concerns Vα14i NKT cells. The experiment in a line: Ex vivo activation of Vα14i NKT cells after i.v. glycolipid. The series is classed as in vivo, mouse. The following applies: 1 μg i.v.; for Vα14i NKT cell activation (percentage producing IFNγ, IL-4 and TNF; CD69 and CD40L expression): two hours after injection. Summed up:
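Mice received glycolipid i.v. (DMSO stock diluted in PBS, heated 56°C 10 min). Spleens were taken at 2 h, mechanically dissociated, filtered and red cells lysed. Cells were stained with mAbs together with CD1d tetramer in PBS/10% FCS at 4°C for 45 min and analysed by flow cytometry.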

The target of series [2] is T2, glycolipid/CD1d complexes on splenic APC (Mus musculus, UniProt P11609).
T2 sequence (P11609 22-336): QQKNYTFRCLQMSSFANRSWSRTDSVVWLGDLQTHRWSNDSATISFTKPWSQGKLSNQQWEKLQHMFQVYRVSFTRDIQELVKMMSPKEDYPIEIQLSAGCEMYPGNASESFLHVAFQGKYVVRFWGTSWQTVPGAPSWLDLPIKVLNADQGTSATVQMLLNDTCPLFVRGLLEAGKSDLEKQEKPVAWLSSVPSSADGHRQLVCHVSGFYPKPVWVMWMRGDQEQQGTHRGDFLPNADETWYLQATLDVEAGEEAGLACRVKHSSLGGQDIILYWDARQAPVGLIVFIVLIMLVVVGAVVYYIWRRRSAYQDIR
T2 sequence (P01887 21-119 partner): T1 sequence (P01887 21-119 partner)
The series is classed as in vivo. The following applies: 1 μg i.v. The procedure, abridged: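 At set times after i.v. immunization, spleens were collagenase D-digested at 37°C, treated with 5 mM EDTA for 5 min and strained. Cells were split into CD11c-enriched and depleted fractions with anti-CD11c magnetic beads. A dose range of each fraction was cultured with 1.2 hybridoma cells (2 × 10^5/well) without added antigen. Supernatant IL-2 was measured by sandwich ELISA.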

Another series relates to monoclonal antibody L317. The series can be described thus: L317 antibody binding to glycolipid/CD1d complexes. Particulars: surface plasmon resonance. The procedure, abridged: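 Real-time binding of L317 to glycolipid-loaded CD1d was measured by surface plasmon resonance at 25°C. Kinetic parameters came from fitting specific sensorgrams.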
On the technique in general: In SPR one partner is held on a chip, and binding of the other changes the refractive index at the surface.

The test system of another series is NK cells. The series can be described thus: NK cell trans-activation. Particulars: 1 μg i.v., 18 h after injection, liver and spleen. Format: in vivo, mouse. The procedure, abridged:
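Glycolipid (DMSO stock diluted in PBS) was given i.v. Liver was perfused via portal vein and mononuclear cells isolated at the 40/60% Percoll interface (900 g, 20 min); splenocytes were dissociated and red cells lysed. Cells were surface-stained at 4°C for 45 min, then permeabilized with Cytofix/Cytoperm for intracellular IFNγ staining and flow cytometry.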

The test system of the next series is CD40−/− mice. The experiment in a line: Serum IFNγ in CD40-deficient mice. The following applies: 1 μg i.v., serum at 6 h and 24 h, versus C57BL/6. The series is classed as in vivo, mouse. The procedure, abridged:
as §1

[3] abbreviates: APC harvested 1.5 h after immunization.

Like-named read-outs stand apart in the source and are kept apart here.

In the case of `CCCCCCCCCCCCCCCCCCCCCCCC(=O)N[C@@H](COC1OC(CO)C(O)C(O)C1O)[C@H](O)[C@H](O)CCCCC` (some centres unmarked) [OCH], the “t1/2 (dissociation of glycolipid from CD1d)” value at CD1d turned out to be 1.09 h; on CD1d (listed as CD1d/OCH), 1.09 ± 0.63 h. In addition, the “extent of ERK1/2 phosphorylation” value in the series with 1.2 Vα14i NKT hybridoma is “indistinguishable”. Besides, the ERK1/2 phosphorylation entry in the series on 1.2 Vα14i NKT hybridoma (BMDCs or splenic B cells as APCs) was “induced fewer 1.2 cells to phosphorylate ERK1/2 than αGalCer”. The “increased expression of CD80, CD86 and CD1d in splenic DC” value in the series on splenic DC was “to the same extent as αGalCer”. Moreover, the “serum IFNγ level” value in the series with C57BL/6J mice is listed as “relatively low levels of IFNγ”. For the same compound, the “serum IL-4 level” value in the series on C57BL/6J mice is listed as “high levels of IL-4, equivalent to αGalCer”. Besides, in series [1], the “tetramer binding to 1.2 hybridoma cells” value was “barely able to bind”. In the series with Vα14i NKT cells (2 h after injection, spleen), the “CD40L expression on Vα14i NKT cells” value was “induced more CD40L than C-glycoside”. Besides, the “Vα14i NKT cell activation (percentage producing IFNγ, IL-4 and TNF; CD69 and CD40L expression)” value in the series on Vα14i NKT cells was “less potent than αGalCer”. Further, the “IL-2 release by 1.2 hybridoma with APC from immunized mice” value in [2] (setting [3]) was “higher production of IL-2 than C-glycoside”; in series [2] (APC harvested 17.5 h and 44 h after immunization) it was “considerably reduced compared to αGalCer and C-glycoside”. The “affinity of L317 for glycolipid bound to CD1d” value in the series with monoclonal antibody L317 was “weaker”. For the same compound, the “IFNγ production by NK cells (trans-activation)” value in the series with NK cells is on record as “Impaired NK cell trans-activation”.

On to `CCCCCCCCCCCCCCCCCCCCCCCCCC(=O)N[C@@H](CO[C@H]1O[C@H](CO)[C@H](O)[C@H](O)[C@H]1O)[C@H](O)[C@H](O)CCCCCCCCCCCCCC` [αGalCer, α-galactosyl ceramide], for which the “t1/2 (dissociation of glycolipid from CD1d)” value was 5.043 h on CD1d and 5.043 ± 2.207 h on CD1d (listed as CD1d/αGalCer). Further, the “extent of ERK1/2 phosphorylation” value in the series on 1.2 Vα14i NKT hybridoma is “dose-dependent increase in ppERK”. Moreover, the “Vα14i NKT cell activation (percentage producing IFNγ, IL-4 and TNF; CD69 and CD40L expression)” value in the series with Vα14i NKT cells is on record as “highest percentage”. The “IFNγ levels in CD40-deficient mice” value in the series with CD40−/− mice is given as “strongly reduced”. Besides, the “IL-2 release by 1.2 hybridoma with APC from immunized mice” value in [2] (setting [3]) was “best response”. Besides, the “stability of complexes with CD1d in vivo” value in series [2] (functional bioassay) is given as “much more stable in vivo than OCH”. The “affinity of L317 for glycolipid bound to CD1d” value in the series on monoclonal antibody L317 was “highest”. The “IFNγ production by NK cells (trans-activation)” value in the series with NK cells is reported as “highest percentage of IFNγ-expressing NK cells”.

For the origin of these results see publication PMC2834884 (Journal of immunology (Baltimore, Md. : 1950), 2009).
